In ChEMBL document CHEMBL3102701, “Polyandric acid A, a clerodane diterpenoid from the Australian medicinal plant Dodonaea polyandra, attenuates pro-inflammatory cytokine secretion in vitro and in vivo” (J Nat Prod, 2014):
Activity calls are given as the source filed them. No cut-off for these calls is given here.

Columns and labels:
[1] = Antiinflammatory activity in human NHEK cells assessed as inhibition of TPA/ionomycin-induced extracellular IL-6 production at 30 uM incubated for 1 hr prior to TPA/ionomycin challenge measured after 6 hrs by ELISA; type: functional
Procedure, shortened: (§1)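 Primary neonatal keratinocytes (passage ≤3) seeded at 10 000/well for 18 h at 37 °C, 5% CO2, then given fresh medium. Preincubated 1 h with test agent, then stimulated with TPA 40 ng/mL/ionomycin 1 μM. Supernatants taken at 6 and 24 h, centrifuged and stored at −80 °C. Extracellular cytokines measured by ELISA; means ± SEM, n = 6.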

[2] = test system: THP-1; test: Cytotoxicity against human THP1 cells assessed as cell viability at 30 uM after 24 hrs by MTS assay; type: cell-based; conditions: thp-1, 24 h
Procedure, shortened: (§2)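 MTS viability: cells at 50 000/well were preincubated 1 h, then serial half-dilutions of test agent were added. After 24 h incubation, MTS reagent was added for 1 h and absorbance read at 492 nm.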

[3] = Cytotoxicity against human NHEK cells assessed as cell viability at 30 uM after 24 hrs by MTS assay; type: cell-based; procedure, shortened: as §2
[4] = test system: neonatal human epidermal keratinocytes (Homo sapiens); test: Antiinflammatory activity in human NHEK cells assessed as inhibition of TPA/ionomycin-induced IL-1alpha production at 0.3 to 30 uM incubated for 1 hr prior to TPA/ionomycin challenge measured after 6 to 24 hrs by ELISA
[5] = test system: RAW264.7; test: Antiinflammatory activity in mouse RAW264.7 cells assessed as inhibition of LPS-induced NO production at 3 to 30 uM incubated for 1 hr prior to LPS-challenge measured after 24 hrs by Greiss assay; type: functional, cell-based
Procedure, shortened: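 RAW264.7 macrophages (100 000/well) in DMEM preincubated 1 h with test agent at 3 or 30 μM. Stimulated with LPS 1 μg/mL final for 24 h at 37 °C, 5% CO2. Supernatant nitrite measured by Griess reaction (sulfanilic acid and N-naphthylethylenediamine in 5% HCl, 10 min at 37 °C). A540 read against a sodium nitrite standard curve; n = 8.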

[6] = test system: THP-1; test: Antiinflammatory activity in human THP1 cells assessed as inhibition of TPA/ionomycin-induced extracellular IL-1beta level at 30 uM incubated 1 hr prior to TPA/ionomycin challenge measured after 24 hrs by ELISA; type: functional
Procedure, shortened: (§3)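 THP-1 monocytes (100 000/well) in RPMI-1640 preincubated 1 h with test agent, ethanol ≤0.05%. Stimulated with TPA 40 ng/mL/ionomycin 1 μM (final) for 24 h at 37 °C, 5% CO2. Supernatant kept for extracellular cytokines. Washed cells were lysed in ice-cold RIPA with protease inhibitors for intracellular IL-1β and pro-IL-1β. ELISA read-out; n = 6.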

[7] = Antiinflammatory activity in human NHEK cells assessed as inhibition of TPA/ionomycin-induced extracellular TNF-alpha production at 3 uM incubated for 1 hr prior to TPA/ionomycin challenge measured after 6 hrs by ELISA; type: functional; procedure, shortened: as §1
[8] = test system: THP-1; test: Cytotoxicity against human THP1 cells assessed as cell viability at <60 uM after 24 hrs by MTS assay; type: cell-based; conditions: thp-1, 24 h; procedure, shortened: as §2
[9] = test system: neonatal human epidermal keratinocytes (Homo sapiens); test: Antiinflammatory activity in human NHEK cells assessed as inhibition of TPA/ionomycin-induced extracellular TNF-alpha production at 3 uM incubated for 1 hr prior to TPA/ionomycin challenge measured after 24 hrs by ELISA
[10] = Cytotoxicity against human NHEK cells assessed as cell viability at <60 uM after 24 hrs by MTS assay; type: cell-based; procedure, shortened: as §2
[11] = test system: RAW264.7; test: Cytotoxicity against mouse RAW264.7 cells assessed as cell viability at <60 uM after 24 hrs by MTS assay; type: cell-based; conditions: raw264.7, 24 h; procedure, shortened: as §2
[12] = test system: Mus musculus; test: Antiinflammatory activity in Balb/C mouse ear edema model assessed as reduction of TPA-induced IL-1beta production at 0.9 umol/ear by ELISA relative to control; type: functional; design: scale not given: the % may be the effect or the level left
Procedure, shortened: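 Acute TPA ear model in male Balb/C mice, killed 6 h after treatment (0.9 μmol/ear topical). 5 mm ear punches were homogenized in 50 mM Tris-HCl pH 7.4/1 mM EDTA with protease inhibitors, then held 15 min on ice with 1% Triton X-100. Spun at 9500g, 4 °C; supernatant assayed by ELISA. Basal untreated-ear levels were subtracted.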

[13] = test system: neonatal human epidermal keratinocytes (Homo sapiens); test: Antiinflammatory activity in human NHEK cells assessed as inhibition of TPA/ionomycin-induced IL-8 production at 0.3 to 30 uM incubated for 1 hr prior to TPA/ionomycin challenge measured after 6 to 24 hrs by ELISA
[14] = test system: Mus musculus; test: Antiinflammatory activity in Balb/C chronic mouse ear edema model assessed as reduction in TPA-induced myeloperoxidase accumulation at 0.9 umol/ear administered topically, bid from day 7 to day 10 measured every day during compound administration relative to control; type: functional; design: scale not given: the % may be the effect or the level left
Procedure, shortened: (§4)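 Chronic TPA ear model in male Balb/C mice: topical dosing at 0.9 μmol/ear in ethanol, twice daily days 7–9 and once on day 10, then euthanasia. 5 mm ear punches were homogenized in 80 mM PBS pH 5.4 with 0.5% HTAB and centrifuged. Supernatant in duplicate was reacted with H2O2 and 18.4 mM tetramethylbenzidine for 3 min at 37 °C. Stopped with sodium acetate pH 3.0; A600 read as neutrophil marker.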

[15] = Antiinflammatory activity in human NHEK cells assessed as inhibition of TPA/ionomycin-induced extracellular IL-6 production at 30 uM incubated for 1 hr prior to TPA/ionomycin challenge measured after 24 hrs by ELISA; type: functional; procedure, shortened: as §1
[16] = test system: THP-1; test: Antiinflammatory activity in human THP1 cells assessed as inhibition of TPA/ionomycin-induced extracellular IL-1beta level at 3 uM incubated 1 hr prior to TPA/ionomycin challenge measured after 24 hrs by ELISA; type: functional; procedure, shortened: as §3
[17] = test system: Mus musculus; test: Antiinflammatory activity in Balb/C chronic mouse ear edema model assessed as reduction in TPA-induced edema at 0.9 umol/ear administered topically, bid from day 7 to day 10 measured every day during compound administration relative to control; type: functional; design: scale not given: the % may be the effect or the level left
Procedure, shortened: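 Male Balb/C mice, 7–9 weeks old, acclimated at least 4 days. 20 μL TPA (125 μg/mL) was applied to inner and outer surfaces of both ears on alternate days from day 0. Test agent at 0.9 μmol/ear in 20 μL ethanol was applied topically to both ears morning and afternoon on days 7–9, with one more dose on day 10 morning. Ear thickness was read with a digital micrometer on days 0–4 and 7–10; means ± SEM, n ≥ 6.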

[18] = test system: Mus musculus; test: Antiinflammatory activity in Balb/C chronic mouse ear edema model assessed as reduction in TPA-induced flaky appearance in ears at 0.9 umol/ear administered topically, bid from day 7 to day 10 measured every day during compound administration relative to control; type: functional, organism-based
[19] = test system: THP-1; test: Antiinflammatory activity in human THP1 cells assessed as inhibition of TPA/ionomycin-induced intracellular IL-1beta level at 30 uM incubated 1 hr prior to TPA/ionomycin challenge measured after 24 hrs by ELISA; type: functional; procedure, shortened: as §3
[20] = test system: Mus musculus; test: Antiinflammatory activity in Balb/C chronic mouse ear edema model assessed as reduction in TPA-induced scaling in ears at 0.9 umol/ear administered topically, bid from day 7 to day 10 measured every day during compound administration relative to control; type: functional, organism-based
[21] = test system: THP-1; test: Antiinflammatory activity in human THP1 cells assessed as inhibition of TPA/ionomycin-induced TNF-alpha production at 30 uM incubated 1 hr prior to TPA/ionomycin challenge measured after 24 hrs by ELISA; type: functional; procedure, shortened: as §3
[22] = test system: Mus musculus; test: Antiinflammatory activity in Balb/C chronic mouse ear edema model assessed as reduction in influx of neutrophils at 0.9 umol/ear administered topically, bid from day 7 to day 10 measured every day during compound administration relative to control; type: functional, organism-based; procedure, shortened: as §4
[23] = test system: Mus musculus; test: Antiinflammatory activity in Balb/C chronic mouse ear edema model assessed as reduction in TPA-induced redness in ears at 0.9 umol/ear administered topically, bid from day 7 to day 10 measured every day during compound administration relative to control; type: functional, organism-based
[24] = test system: THP-1; test: Antiinflammatory activity in human THP1 cells assessed as inhibition of TPA/ionomycin-induced intracellular proIL-1beta level at 30 uM incubated 1 hr prior to TPA/ionomycin challenge measured after 24 hrs by ELISA; type: functional; procedure, shortened: as §3
[25] = test system: neonatal human epidermal keratinocytes (Homo sapiens); test: Antiinflammatory activity in human NHEK cells assessed as inhibition of TPA/ionomycin-induced extracellular TNF-alpha production at 30 uM incubated for 1 hr prior to TPA/ionomycin challenge measured after 6 to 24 hrs by ELISA
[26] = test system: THP-1; test: Antiinflammatory activity in human THP1 cells assessed as inhibition of TPA/ionomycin-induced extracellular IL-1beta level at 5 uM incubated 1 hr prior to TPA/ionomycin challenge measured after 24 hrs by ELISA; type: functional, cell-based; procedure, shortened: as §3
[27] = test system: THP-1; test: Antiinflammatory activity in human THP1 cells assessed as inhibition of TPA/ionomycin-induced intracellular proIL-1beta level at 5 uM incubated 1 hr prior to TPA/ionomycin challenge measured after 24 hrs by ELISA; type: functional, cell-based; procedure, shortened: as §3
[28] = test system: THP-1; test: Antiinflammatory activity in human THP1 cells assessed as inhibition of TPA/ionomycin-induced extracellular TNF-alpha production at 5 uM incubated 1 hr prior to TPA/ionomycin challenge measured after 24 hrs by ELISA; type: functional, cell-based; procedure, shortened: as §3
[29] = test system: THP-1; test: Antiinflammatory activity in human THP1 cells assessed as inhibition of TPA/ionomycin-induced intracellular IL-1beta level at 5 uM incubated 1 hr prior to TPA/ionomycin challenge measured after 24 hrs by ELISA; type: functional, cell-based; procedure, shortened: as §3

With C[C@]1(CCc2ccoc2)[C@H](COC(=O)c2ccccc2)CC[C@@]2(C)C(C(=O)O)=C[C@H](O)C[C@H]12 the inhibition at 30 µM [1] was 33.2%, the Activity [2] was “Non-toxic” and the Activity [3] was “Non-toxic”. For the same compound, the inhibition [4] was “inactive”, the inhibition [5] was “inactive” and the inhibition at 30 µM [6] was 26.3%. The inhibition at 3 µM [7] was 26.2%, the Activity [8] was “Non-toxic” and the inhibition [9] was “inactive”. The Activity [10] was “Non-toxic”, the Activity [11] was “Non-toxic” and the Activity [12] was 78%. For the same compound, the inhibition [13] was “inactive”, the Activity [14] was 81.5% and the inhibition at 30 µM [15] was 41.5%. The inhibition at 3 µM [16] was 18%, the Activity [17] was 41.1% and the Activity [18] was “Active”. For the same compound, the inhibition at 30 µM [19] was 15%, the Activity [20] was “Active” and the inhibition at 30 µM [21] was 19.7%. The Activity [22] was “Active”, the Activity [23] was “Active” and the inhibition at 30 µM [24] was 17%. The inhibition [25] was “inactive”.
In the case of Cc1ccc(S(=O)(=O)/C=C/C#N)cc1, the inhibition [26] is reported as “Active”, the inhibition [27] is reported as “Active” and the inhibition [28] is reported as “Active”. The inhibition [29] was “Active”.
Work on CCC(=O)OCC(=O)[C@@]1(OC(=O)CC)[C@@H](C)C[C@H]2[C@@H]3CCC4=CC(=O)C=C[C@]4(C)[C@@]3(F)[C@@H](O)C[C@@]21C [BETAMETHASONE DIPROPIONATE] yielded an Activity [14] of 90% and an Activity [17] of 54.2%.
